Assay outcomes (PubChem BioAssay)
ATG4B inhibitor: ATG4B (human) cysteine protease inhibition | ATG4B cleavage of LC3-PLA2, NBD-HPC fluorescence, 1 h | inhibition, % at 8.33 µM | 340,000 tested, 0.51% active; in the data active = inhibition above about 40%
PfGluPho inh: PfG6PD (Plasmodium falciparum) enzyme inhibition; PfGluPho enzyme, NADPH resazurin-diaphorase fluorescence; inhibition, % at 20 µM; 350,000 tested, 0.78% active;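 active = inhibition reaching at least a set limit at 20 µM in the primary screen, cut at about 59% in these data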;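 note: 0% = DMSO wells with substrate and 100% = DMSO wells lacking glucose-6-phosphate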
HKDC1 inhibitor: HKDC1 (human) hexokinase inhibition. 340,000 tested, 0.16% active. recombinant HKDC1, G6PDH/diaphorase resazurin coupled fluorescence. inhibition, % at 20 µM. AID 493160. Q2TB90;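 active = inhibition above about 35% when tested at 20 µM, limit read from the data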;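 note: plate controls were DMSO wells with enzyme for no effect and DMSO wells lacking enzyme for full effect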
Target sequence (Q2TB90 whole entry, looked up): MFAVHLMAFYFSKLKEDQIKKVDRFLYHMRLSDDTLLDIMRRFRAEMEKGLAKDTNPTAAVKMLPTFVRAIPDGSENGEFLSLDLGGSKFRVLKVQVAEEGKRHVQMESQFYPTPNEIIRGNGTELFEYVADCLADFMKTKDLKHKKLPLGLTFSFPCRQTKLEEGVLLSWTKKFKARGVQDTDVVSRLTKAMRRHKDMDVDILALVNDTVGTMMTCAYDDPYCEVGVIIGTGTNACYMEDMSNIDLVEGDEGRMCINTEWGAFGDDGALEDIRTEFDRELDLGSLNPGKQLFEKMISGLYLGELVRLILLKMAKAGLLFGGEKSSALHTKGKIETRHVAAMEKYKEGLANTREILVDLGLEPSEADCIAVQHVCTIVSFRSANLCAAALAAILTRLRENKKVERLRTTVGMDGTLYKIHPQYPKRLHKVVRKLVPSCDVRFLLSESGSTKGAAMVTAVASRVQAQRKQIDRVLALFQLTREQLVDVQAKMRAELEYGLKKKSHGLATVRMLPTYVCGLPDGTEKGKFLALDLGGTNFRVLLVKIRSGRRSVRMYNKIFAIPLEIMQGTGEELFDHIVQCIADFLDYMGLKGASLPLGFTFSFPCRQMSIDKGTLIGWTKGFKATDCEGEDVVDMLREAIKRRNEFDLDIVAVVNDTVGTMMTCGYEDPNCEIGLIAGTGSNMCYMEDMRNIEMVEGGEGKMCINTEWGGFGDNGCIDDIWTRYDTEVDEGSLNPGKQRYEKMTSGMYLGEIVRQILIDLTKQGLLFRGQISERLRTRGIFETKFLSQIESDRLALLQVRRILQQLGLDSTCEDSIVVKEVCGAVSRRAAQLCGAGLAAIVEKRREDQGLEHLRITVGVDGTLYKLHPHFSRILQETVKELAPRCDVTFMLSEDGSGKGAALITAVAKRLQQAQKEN
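Assay system: in-house recombinant HK5 (HKDC1) enzyme. Input: HKDC1 at 5 µg/mL. Medium: Tris pH 8.0 buffer with MgCl2, Tween-20, BSA, BME. Dosing: single 20 µM dose. Schedule: 90 min reaction incubation at room temperature, dark. Signal: resazurin-to-resorufin fluorescence via G6PDH and diaphorase coupling, 525/613 nm. Controls: DMSO-enzyme wells negative, buffer-substituted wells positive.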
T cell HTS: T cell immune modulators affecting CD8 T cell-vesicle binding. 2C CD8+ T cell-vesicle binding, flow cytometry; stronger effect = lower value. response (vesicle binding), % at 7 µM. 330,000 tested, 0.068% active. AID 2052;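 active = response, share of CD8 T cells binding vesicles, and their 90th percentile fluorescence all below set limits, cut at about 80% in these data, passing the limit was not always enough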;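 note: values below 100% mean blocked vesicle binding to the CD8+ T cells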
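System: murine 2C transgenic CD8+ T lymphocytes; also added: QL9-loaded Drosophila micro-vesicles; times: binding 1.5 h at 37 °C; measured by: flow cytometry, PE anti-B7-1 (FL2) versus Alexa647 anti-CD8 (FL8), PFA-fixed; control set: Peptide-free naked vesicles (low) and QL9 vesicles with 0.7% DMSO vehicle (high)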
PKA-R2B act: activators of human PKA-R2B complex. P22694+P31323. activation, % at 11.4 µM. PKA-R2B holoenzyme dissociation, Cy5-IP20 fluorescence polarization; R2B truncated from residue 108, S112A mutant; 0% DMSO only, 100% 113 µM cGMP. 340,000 tested, 0.079% active;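 active = activation above a cutoff set at the mean over all compounds plus 3 SD, cut at about 18% in these data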;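 note: higher means more holoenzyme dissociation and a rise in polarization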
PKA-R1A activ: activates the PKA-R1A holoenzyme complex | P00514+P68181 | PKA-R1A dissociation, Cy5-IP20 fluorescence polarization; scaled: DMSO 0%, 113 µM cGMP 100% | activation, % at 11.4 µM | 340,000 tested, 0.083% active | AID 504707;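 active = percent activation above the mean of all tested compounds plus 3 SD, cut at about 19% in these data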;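 note: higher means more PKAc released from R1A so a rise in polarization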
ATG4B conf: confirmation of human ATG4B inhibitors | shares compounds with ATG4B inhibitor | ATG4B protease fluorescent substrate cleavage assay | inhibition, % at 8.33 µM | 320 tested, 92% active | AID 504757; in the data active = inhibition above about 39%
PLA2 ctr: counter-screen for ATG4B inhibitors: human phospholipase A2; purified PLA2, NBD-C6-HPC fluorescence, 45 min; AID 588402; shares compounds with ATG4B inhibitor; 1,600 tested, 66% active; inhibition, % at 8.33 µM; in the data active = inhibition above about 50%
* marks the source's active call; other numbers are inactive results; i = inactive; · = not tested or not shown. This is a sample that favours compounds with a hit; in the whole collection about 1.6% have one here.

SMILES | ATG4B inhibitor | PfGluPho inh | HKDC1 inhibitor | T cell HTS | PKA-R2B act | PKA-R1A activ | PLA2 ctr | others
CC(=O)N1CCc2c(sc(NC(=O)CS(=O)(=O)c3ccc(F)cc3)c2C#N)C1 | 4 | -9 | -1 | 301 | 17 | 5 | ·
CCn1cc(C(=O)OCC(=O)c2cc(C)n(-c3cccc(C(F)(F)F)c3)c2C)c(=O)c2ccc(C)nc21 | 75* | -18 | -7 | 344 | -6 | -15 | 67*
COc1ccccc1-n1cnc2c(c1=O)c1nc3ccccc3nc1n2-c1ccc(C)c(C)c1 | 44* | -2 | 12 | · | 3 | -5 | 4
Cc1c(Cl)cccc1NC(=S)NCC1COc2ccccc2O1 (stereo not drawn) | 88* | 11 | 0 | 205 | 1 | -6 | 89*
O=c1cc(O)c2sc3nc(C(F)(F)F)c4c(c3c2[nH]1)CCCCC4 | 45* | -30 | -1 | 248 | -2 | -15 | 41 | ATG4B conf=59*
O=C(Oc1c(-c2ccccc2)c(=O)n2c3c(cccc13)CC2)c1ccccc1 | 70* | 14 | 7 | 514 | · | · | 65*
Cc1cc(C)n(-c2ccc(NC(=O)C3CCCCN3C(=O)c3ccoc3C)cc2)n1 (stereo not drawn) | -5 | -4 | -2 | 500 | -4 | 9 | ·
O=C(NCC1COc2ccccc2O1)C1CCN(S(=O)(=O)c2ccc(Cl)cc2)CC1 (stereo not drawn) | -10 | 14 | 0 | 361 | -2 | -2 | ·
O=C(CSc1cccc2cccnc12)N/N=C/c1cccc(O)c1 | -14 | 6 | -1 | 385 | -1 | -10 | ·
Cc1cc(C)c(S(=O)(=O)c2ccccc2Cl)c(Cl)n1 | · | · | · | 179 | · | · | ·
Cc1cnc(C(=O)NNC(=O)c2ccc(Br)cc2)cn1 | 3 | 23 | -6 | 347 | -6 | -4 | ·
CCc1cccc(CC)c1-n1c(SCC(=O)N2CCc3ccccc3C2)nnc1-c1cccnc1 | 68* | 35 | -6 | 470 | 0 | -12 | 63*
O=C(CCCOc1ccc(Cl)cc1Cl)N1CCc2ccccc2C1 | 50* | 1 | -1 | 250 | -2 | 2 | 51*
COC(=O)C1=C(N)N(c2ccccc2C(F)(F)F)C2=C(C(=O)CCC2)C1c1ccc2c(c1)OCO2 (stereo not drawn) | 54* | -4 | 1 | 239 | 0 | 0 | 68*
COc1ccc2cc(CN(Cc3cccs3)Cc3nnnn3Cc3ccccc3)c(=O)[nH]c2c1 | 51* | 15 | 3 | 272 | -14 | -14 | 54*
COc1ccccc1OCC(=O)N1CCN(S(=O)(=O)c2ccc(Cl)cc2)CC1 | -5 | -18 | -2 | · | -14 | -11 | ·
CC(C)c1ccc(NC2CCCN(C(=O)CCN3Cc4ccccc4C3=O)C2)cc1 (stereo not drawn) | 44* | -3 | 1 | 262 | 10 | -1 | 38 | ATG4B conf=73*
COc1cccc(CNC(=S)Nc2cccc(Cl)c2C)c1 | 54* | 0 | 4 | 234 | 6 | 0 | 65*
CN1CCc2c(sc3c2c(=O)n(-c2ccccc2)c2nnc(SCc4ccc(F)cc4)n32)C1 | 9 | -2 | -5 | · | -5 | -10 | ·
O=C(O)c1ccc(CNC(=O)C2CCN(S(=O)(=O)c3ccc4c(c3)OCCO4)CC2)cc1 | · | -12 | · | · | -1 | 5 | ·
CCOC(=O)C1=C(C)NC(C)=C(C(=O)OC)C1c1cccc([N+](=O)[O-])c1 (stereo not drawn) | -8 | 13 | 3 | 364 | -4 | -12 | ·
O=C(c1ccc(NS(=O)(=O)c2ccc3[nH]c(=O)[nH]c3c2)cc1)N1CCN(c2ccccc2O)CC1 | -6 | -2 | 9 | 244 | -3 | -8 | ·
C/C(CC(=O)Nc1ccccc1-c1ccccc1)=N\NC(=O)COc1ccc(C)cc1Br | 72* | 6 | 4 | 274 | 4 | 3 | 78*
Fc1ccc2c(c1)C(c1ccc(N3CCOCC3)cc1)=NNC(c1cccs1)=N2 | 65* | 3 | 0 | 281 | -7 | -5 | 70*
O=S(=O)(c1ccc(Cl)cc1)N1CCN=C1SCc1cccc(Cl)c1 | -4 | 43 | 2 | 251 | 0 | 4 | ·
SMILES | ATG4B inhibitor | PfGluPho inh | HKDC1 inhibitor | T cell HTS | PKA-R2B act | PKA-R1A activ | PLA2 ctr | others
Cc1nc(N2CCN(C(=O)c3cccs3)CC2)c2c3c(sc2n1)CCCC3 | 78* | -19 | 5 | 268 | -1 | 13 | 86*
O=C(O)c1cccc(NC(=S)N/N=C/c2ccccc2OCc2cccc(Br)c2)c1 | 47* | -28 | 7 | · | -14 | -3 | 54*
CCCC1=Nc2cc(C(=O)N3CCCC3)ccc2Sc2ccc(C)cc21 | 18 | -8 | 2 | 299 | -2 | -8 | ·
CC(=O)Nc1cc(C(=O)N2CCc3ccccc3C2)ccc1Sc1ccc(Cl)cc1 | 40* | 0 | 4 | 486 | 3 | 2 | 51*
O=C1C(Br)=C(c2ccccc2)C(c2ccccc2)=C1c1ccccc1 | 1 | 32 | 17 | · | -11 | 3 | ·
CC(Sc1n[nH]c(-c2cccs2)n1)C(=O)N1CCCC1 (stereo not drawn) | -5 | 9 | -7 | 241 | -3 | 3 | ·
O=C(NCc1ccccn1)c1ccc(Cl)c(S(=O)(=O)NCc2ccccc2)c1 | 5 | -3 | -3 | 361 | -10 | 10 | ·
Cc1ccc(NC(=O)C2CCN(S(=O)(=O)c3ccc4c(c3)C(C)(C)C(=O)N4C)CC2)c(C)c1 | -7 | 1 | 0 | 233 | -10 | -10 | ·
O=C(COc1ccc(Cl)cc1)NCCNc1ccc([N+](=O)[O-])cc1 | -9 | -9 | 3 | 210 | 3 | -4 | ·
Oc1c(Br)cc(Br)cc1C=NCc1ccccc1 | 73* | 16 | 18 | 220 | -8 | -8 | 71*
COC(=O)COc1ccc(-c2ccc(F)cc2)cc1C=O | 43* | -5 | -7 | 719 | -5 | 9 | 59*
CCN(Cc1ccncc1)C(=O)CCc1nnc(CCc2ccc(OC)cc2)o1 | 2 | -21 | 2 | 900 | -15 | 0 | ·
C#Cc1ccc([C@@H]2C=C(C(=O)O)O[C@H](OCC)[C@H]2CCCO)cc1 | 59* | -9 | -6 | · | -9 | -2 | 72*
